Source: ChEMBL document CHEMBL1125156, “Inhibitors of human leukocyte proteinase-3” (J Med Chem, 1990)
Calls of active or inactive are those of the source. The calls are words filed in the database; no cut-off is given here.

Experiments:
[1] = biological target: T1, Neutrophil elastase (Homo sapiens) (UniProt P08246); experiment: Evaluated for the inhibition of Human leukocyte elastase
T1 sequence (whole entry): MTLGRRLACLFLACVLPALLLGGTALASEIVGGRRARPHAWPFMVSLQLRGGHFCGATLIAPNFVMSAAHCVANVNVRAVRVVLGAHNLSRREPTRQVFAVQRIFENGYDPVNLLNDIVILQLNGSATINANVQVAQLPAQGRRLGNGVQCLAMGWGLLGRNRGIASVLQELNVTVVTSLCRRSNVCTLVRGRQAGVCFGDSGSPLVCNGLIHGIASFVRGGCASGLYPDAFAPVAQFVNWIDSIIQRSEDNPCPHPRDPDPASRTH

[2] = biological target: T2, Myeloblastin (Homo sapiens) (UniProt P24158); experiment: Evaluated for the inhibition of Human leukocyte Proteinase 3 (PR-3)
T2 sequence (whole entry): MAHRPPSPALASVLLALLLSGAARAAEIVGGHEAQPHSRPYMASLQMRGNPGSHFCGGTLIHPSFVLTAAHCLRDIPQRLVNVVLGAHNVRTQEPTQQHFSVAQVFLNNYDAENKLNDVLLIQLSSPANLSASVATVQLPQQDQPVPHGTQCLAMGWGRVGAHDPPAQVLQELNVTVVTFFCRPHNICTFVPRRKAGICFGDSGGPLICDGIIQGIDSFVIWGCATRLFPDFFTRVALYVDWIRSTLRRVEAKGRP
Summary of the method: (§1)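 PR-3 purified from polymorphonuclear leukocyte granules. Inhibitor in DMSO was incubated with enzyme in 0.1 M phosphate, pH 6.5, in a constant-temperature bath. Aliquots taken over time went into BOC-Ala-p-nitrophenol (20 mM acetonitrile stock) in phosphate buffer. After 30 s, A347.5 was read for 1 min. kobs came from ln(vt/v0) versus time and is reported as kobs/[I] (M-1 s-1).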

[3] = biological target: T2, Myeloblastin (Homo sapiens); experiment: Evaluated for the inhibition of Human leukocyte Proteinase 3 (PR-3); Inactive; summary of the method: as §1
[4] = biological target: T2, Myeloblastin (Homo sapiens); experiment: Evaluated for the inhibition of Human leukocyte Proteinase 3 (PR-3) following a 10-min incubation with a 50-fold excess of inhibitor; settings: concentration not given here

SMILES	K obs / 1 [2] [M⁻¹ s⁻¹]	other results
CC(C)C1CC(=O)N(OS(=O)(=O)/C=C/c2ccccc2)C1=O (stereo not drawn)	8100	K obs / 1 [1]: 100000 M⁻¹ s⁻¹
CC1CC(=O)N(OS(C)(=O)=O)C1=O (stereo not drawn)	2300	–
CC(C)CC1CC(=O)N(OS(=O)(=O)/C=C/c2ccccc2)C1=O (stereo not drawn)	10400	–
CC(C)C1CC(=O)N(OS(C)(=O)=O)C1=O (stereo not drawn)	2200	–
CCCC1CC(=O)N(OS(C)(=O)=O)C1=O (stereo not drawn)	8600	K obs / 1 [1]: 8600 M⁻¹ s⁻¹
CS(=O)(=O)ON1C(=O)CC(Cc2ccccc2)C1=O (stereo not drawn)	–	K obs / 1 [1]: 1100 M⁻¹ s⁻¹; K obs / 1 [3]: inactive
CS(=O)(=O)ON1C(=O)CCC1=O	–	K obs / 1 [3]: inactive
CCCCC1CC(=O)N(OS(C)(=O)=O)C1=O (stereo not drawn)	800	K obs / 1 [1]: 4100 M⁻¹ s⁻¹
CCCCC1CC(=O)N(OS(=O)(=O)/C=C/c2ccccc2)C1=O (stereo not drawn)	3800	–
CCC1CC(=O)N(OS(C)(=O)=O)C1=O (stereo not drawn)	13400	–
CC1CC(=O)N(OS(=O)(=O)/C=C/c2ccccc2)C1=O (stereo not drawn)	4500	–
CC(C)CC1CC(=O)N(OS(C)(=O)=O)C1=O (stereo not drawn)	1200	–
O=C1CC(Cc2ccccc2)C(=O)N1OS(=O)(=O)/C=C/c1ccccc1 (stereo not drawn)	–	inhibition [4]: < 35%
O=C1CCC(=O)N1OS(=O)(=O)/C=C/c1ccccc1	–	inhibition [4]: < 35%
